Most compounds without a hit are left out; they make up all but 1.6% or so of the library.
TLR4 MyD88 comp – blocks binding of human TLR4 to MyD88; O00206+Q99836; HeLa CL3-4 TLR4/MyD88 BLA complementation, FRET ratio; inhibition, % at 8.4 µM; 200,000 tested, 0.18% active; in the data active means inhibition above about 25%;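 further: 0% = vehicle and 100% = reference inhibitor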
TLR9-MyD88 block – inhibitors of human TLR9-MyD88 binding | Q9NR96+Q99836 | CHO BLA complementation TLR9-MyD88, CCF4 FRET ratio | inhibition, % at 4.98 µM | 340,000 tested, 0.21% active;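 active means inhibition above the mean over all tested compounds plus 3 SD, cut at about 21% in these data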;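 further: 0% = DMSO only wells and 100% = clavulanate BLA inhibitor control wells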
NOD2-RIPK2 inh – inhibitors of human NOD2-RIPK2 interaction. CHO BLA complementation NOD2-RIPK2, CCF4 ratio. inhibition, % at 4.98 µM. AID 624267. 360,000 tested, 0.38% active; in the data active means inhibition above about 21%;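 further: 0% = vehicle only and 100% = reference blocker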
Beta2AR agonist – human beta-2 adrenergic receptor agonism by FAP; P07550; Am2.2-beta2AR cells, FAP receptor internalization, flow cytometry; response, % (no concentration beside the values); 340,000 tested, 0.43% active;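 active means response above a set limit, near 3 SD of response in nonfluorescent compounds, cut at about 42% in these data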
Dynein cargo inh – blocks dynein driven cargo transport along microtubules | 3617.4 mouse cells, GR-EGFP nuclear translocation imaging; test concentration mostly 20 µM; stimulated with dexamethasone, 1 µM; hits give low values | z-score, hits read low | 220,000 tested, 0.47% active | AID 1381;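 active means plate z-score of nuclear minus cytoplasmic receptor signal below a set negative limit, without overly bright fluorescence or cell loss, cut at about -3.5 in these data, passing the limit was not always enough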;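 further: z-score of nuclear minus cytoplasmic ring GR-EGFP intensity difference per well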
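medium = tetracycline-free induction medium containing charcoal-stripped FBS | also added = 1.0 µM final dexamethasone stimulus | schedule = 48 h induction, 1 h compound, 30 min dex at 37 °C | technique = fixed, Hoechst-stained cells imaged at 10x for EGFP | measure = GR-EGFP nuclear translocation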
ABHD5-PLIN5 inh – inhibitors of human ABHD5-perilipin-5 interaction. inhibition, % at 4 µM. 360,000 tested, 0.78% active. Split G. princeps luciferase complementation, luminescence, 4 h. AID 602281;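 active means inhibition above the mean inhibition across every tested compound plus 3 SD, cut at about 22% in these data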;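 further: 0% = DMSO only wells and the 100% control is not disclosed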
* = called active by the depositor; nt = not tested or not shown.

SMILES | TLR4 MyD88 comp | TLR9-MyD88 block | NOD2-RIPK2 inh | Beta2AR agonist | Dynein cargo inh | ABHD5-PLIN5 inh
COC(=O)C[C@@H]1C=C[C@H](NS(=O)(=O)c2cccc(F)c2)[C@@H](CO)O1 | nt | nt | 0 | nt | nt | -1
O=C(NCCSc1ccc(Br)cc1)c1ccc2nc[nH]c2c1 | nt | -7 | -3 | 0 | nt | -3
O=[N+]([O-])c1ccc(N=Nc2c(Cl)cc(O)cc2Cl)cc1 | nt | -10 | 8 | 55* | -0.84 | 3
O=[N+]([O-])c1cccnc1S(=O)(=O)c1ccccc1 | nt | 0 | 18 | 1 | nt | 22*
CCOC(=O)/C(=C\c1ccc(OC(F)F)cc1)C1=Nn2c(nnc2-c2ccc(Cl)cc2)SC1 | 14 | 0 | -6 | 80* | -2.6 | 20
COc1cccc(S(=O)(=O)N(C)C[C@@H]2OCc3cnnn3CCCC(=O)N([C@H](C)CO)C[C@@H]2C)c1 | nt | 7 | -13 | nt | nt | -4
CC(C)c1ccc(/C=C/c2[nH]c(=O)[nH]c(=O)c2[N+](=O)[O-])cc1 | nt | -13 | -5 | 10 | nt | 22*
CC1(CCc2ccc3c(c2)OCO3)NCCc2c1[nH]c1ccccc21 (configuration not stated) | nt | -10 | -2 | 6 | nt | -3
CC(C)(C)c1nnc(N/N=C/c2ccc(Br)cc2)n(N)c1=O | -15 | 11 | -7 | 70* | -0.32 | -5
COc1ccc(C2=CC(=O)C=CC2=O)cc1 | nt | nt | nt | nt | -6.3* | nt
Cc1nc(N2N=C(c3ccc(Cl)cc3)CC2c2ccco2)sc1C(=O)N(C)C (configuration not stated) | 13 | -4 | 5 | 2 | 0.047 | 22*
O=C(CCl)Nc1cccc(S(=O)(=O)NC2=NCCCCC2)c1 | nt | -7 | -6 | 2 | nt | 23*
O=C1c2cccc3c(N4CCCCC4)ccc(c23)C(=O)N1c1ccc(Cl)cn1 | 28* | nt | nt | nt | -5.7 | nt
O=C(/C=C/c1ccccc1F)c1ccoc1 | -10 | 5 | -11 | 0 | -2.8 | 31*
COc1ccc(CN(CC(=O)NCc2ccccc2)C(=O)CCC(=O)Nc2nccs2)cc1 | nt | 3 | -3 | 9 | nt | 0
CN(C)c1ccc(/C=C2/NC(=O)NC2=O)cc1 | -3 | -10 | 5 | 4 | 0.069 | 2
COc1ccccc1-c1ccc(/C=C2/C=C(C)OC2=O)o1 | -1 | -3 | -3 | 14 | 1.1 | 23*
COc1ccc(N2CCN(S(=O)(=O)c3c(C)[nH]c(C)c3C(=O)N3CCCC3)CC2)cc1 | nt | -8 | 6 | 5 | nt | -4
Cc1ccccc1-n1nc2c(c1NC(=O)C1CC1)CS(=O)(=O)C2 | nt | 9 | -4 | nt | nt | -5
CC1COCC(C)N1C1=C(Cl)C(=O)c2ccccc2C1=O (configuration not stated) | nt | -6 | -9 | 81* | nt | -49
O=S1(=O)c2ccccc2Nc2ccccc21 | nt | -1 | -7 | 4 | nt | -7
CN1C2CCC1CC(NC(=O)c1cc(Cl)cc3[nH]cnc13)C2 (configuration not stated) | nt | -2 | -6 | -9 | nt | 1
CCOc1cc(/C=C(/C#N)C(=O)Nc2ccc(O)cc2)cc(Br)c1O | 6 | 8 | 6 | 52* | -0.24 | 5
CCOc1ccc(/C=C2\CCC(C3CCCC3)C2=O)cc1OC (configuration not stated) | nt | -7 | -3 | -7 | nt | 3
O=S1(=O)C=C[C@H](COCc2ccccc2)N1 | nt | nt | -1 | nt | nt | -15
SMILES | TLR4 MyD88 comp | TLR9-MyD88 block | NOD2-RIPK2 inh | Beta2AR agonist | Dynein cargo inh | ABHD5-PLIN5 inh
COc1ccc(C(=O)c2no[n+]([O-])c2C(=O)c2ccc(OC)cc2)cc1 | 2 | -3 | 10 | 44* | -2.6 | -1
O=C(NCCc1cccnc1)C1CCC(=O)N(CCc2cccc(F)c2)C1 (configuration not stated) | nt | 4 | -14 | 6 | nt | 22*
Cn1cc(C(C[N+](=O)[O-])c2ccccc2)c2ccccc21 (configuration not stated) | nt | -14 | -13 | 4 | nt | 3
Cc1nc2c(ccc3nc(NC(=O)Cc4ccccc4)sc32)s1 | -3 | 5 | 3 | 7 | 0.15 | 1
Clc1cc(Br)ccc1OCCCNCc1ccccc1 | 0 | -6 | 0 | 10 | -1.5 | 22*
CCNC(=O)c1cc2c(=O)n3cccc(C)c3nc2n(Cc2ccc(C)cc2)c1=N | -3 | -6 | -6 | 51* | 0.086 | 11
N#C/C(=C/c1cccc([N+](=O)[O-])c1)C(=O)Nc1ccccc1O | nt | 5 | -4 | 57* | 1.7 | 2
O=C(Nc1ccc2c(c1)oc1ccccc12)c1cccnc1 | 0 | -2 | 11 | 4 | -0.14 | 6
CCCCCCCCN1C(=O)[C@H](CC(=O)NCC23CC4CC(CC(C4)C2)C3)C[C@@]2(C(=O)OCC)CCC=C12 | nt | nt | -1 | nt | nt | -6
CCc1nc2cc(NC(=O)C3(C)CCCN(C(C)=O)C3)ccc2o1 (configuration not stated) | nt | nt | 2 | nt | nt | -5
CCOC(=O)[C@]12CCCC=C1N(Cc1ccc(Cl)cc1Cl)C(=O)[C@H](CC(=O)NCC13CC4CC(CC(C4)C1)C3)C2 | nt | nt | -5 | nt | nt | -7
CC(=O)NCCNc1nc2cc(-c3cccc(C(F)(F)F)c3)sc2c(=O)n1C | nt | nt | -7 | nt | nt | 1
NS(=O)(=O)c1ccc(N/N=C/c2cn(-c3ccccc3)nc2-c2ccccc2)c([N+](=O)[O-])c1 | 13 | 4 | -1 | 81* | -0.46 | -2
CC(CCC(C)C(C)(C)C)[C@@H]1CC[C@H]2C3C[C@H](OS(O)(=S)=S)[C@H]4C[C@H](OS(O)(=S)=S)[C@@H](OS(O)(=S)=S)C[C@]4(C)[C@H]3CC[C@]12C (some centres not stated) (tested in a mixture with another compound) | nt | 2 | 24* | 30 | nt | 5
C(C#CCCCCCCCCC[n+]1ccccc1)#CCCCCCCCCC[n+]1ccccc1 | nt | -6 | 1 | 21 | nt | 33*
